Experimental data: PubChem BioAssay AID652163 (Broad Institute, 2013)
Among all 360,000 compounds or so, about 500 (0.14%) were called active.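 Rule for the calls: active = mean inhibition of at least 70% across replicates, with every replicate also reaching that level; inconclusive = mean inhibition reaches 70% but some replicates fall short; inactive = mean inhibition below 70%.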 The list comes from a sample in which actives are over-represented; it also holds similar structures and randomly drawn compounds.

Molecular target: Protein S100-A4 (Homo sapiens) (UniProt P26447)
Assay: inhibitors of S100A4-myosin IIA peptide binding, primary screen, biochemical, fluorescence polarization, TAMRA-MyoIIA peptide (AID 652163)
Conditions: at 10.7 µM, hits give high values
Summary of the method: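 System – human S100A4 monomer protein, biochemical binding assay · Buffer or medium – Calcium-containing HEPES buffer, pH 7.2 · Timing – 5 min between mix addition and reading · Also added – TAMRA-labelled myosin IIA heavy-chain peptide probe, 5 nM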

Sequence of Protein S100-A4 (Homo sapiens) (P26447 whole entry, looked up): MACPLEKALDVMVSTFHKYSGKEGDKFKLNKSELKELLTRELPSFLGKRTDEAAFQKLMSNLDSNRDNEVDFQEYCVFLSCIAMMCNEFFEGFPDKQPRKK

inhibition, inactive:
CC=Cc1ccc2n(c1=O)C[C@H]1[C@H](CO)[C@@H](C(=O)NCCc3cn(C)cn3)[C@@H]2N1C(=O)CC (mixture of isomers) -3.21%
N#C[C@@H]1[C@@H](c2ccccc2)[C@@H](CO)N1C(=O)c1cc(Cl)cc(Cl)c1 3%
O=C(C[C@@H]1C=C[C@H](NC(=O)CN2CCOCC2)[C@@H](CO)O1)NCc1cccc(F)c1 12.6%
Cn1cnc(S(=O)(=O)N2C[C@H](O)COC[C@@H]3O[C@H](CC(=O)NC4Cc5ccccc5C4)CC[C@H]32)c1 2.44%
O=C(C[C@H]1C[C@H]2c3cc(NC(=O)Nc4ccccc4)ccc3O[C@H]2[C@H](CO)O1)NC1CCCC1 -3.39%
C[C@H]1CN([C@@H](C)CO)C(=O)c2cccc(NC(=O)c3ccncc3)c2O[C@@H]1CN(C)C 1.35%
C[C@@H]1CN([C@@H](C)CO)C(=O)Cc2cc(NC(=O)Nc3cccc4ccccc34)ccc2O[C@H]1CN(C)CC1CCCCC1 8.63%
C[C@@H]1CN([C@@H](C)CO)C(=O)c2cc(NS(=O)(=O)c3cn(C)cn3)ccc2O[C@@H]1CN(C)C(=O)NC1CCCCC1 12.5%
CO[C@H]1CN(C)C(=O)c2ccc(NC(=O)c3nc4ccccc4s3)cc2OC[C@H](C)N(Cc2cccnc2)C[C@@H]1C -1.61%
CC(=O)N1Cc2cc(C(=O)NCc3cc(F)cc(F)c3)nc(-c3cccc(C4=CCCC4)c3)c2[C@@H]1CCO -14.1%
N#C[C@@H]1[C@@H](c2ccc(-c3ccccc3)cc2)[C@@H](CO)N1C(=O)Cc1ccccc1 9.02%
COc1ccc(CN(C)C[C@H]2Oc3ccc(NC(=O)Cn4cnnn4)cc3CC(=O)N([C@@H](C)CO)C[C@@H]2C)cc1 6.98%
O=C(C[C@@H]1CC[C@@H](NC(=O)Nc2ccc(F)cc2)[C@@H](CO)O1)NCCN1CCCC1 -3.14%
CO[C@@H]1CN(C)C(=O)c2cc(NC(=O)C3CC3)ccc2OC[C@H](C)N(C(=O)CN(C)C)C[C@H]1C -3.57%
CCS(=O)(=O)N1[C@H](CO)[C@@H](c2ccccc2)C12CN(C(=O)C1CCC1)C2 -10%
C[C@@H]1CCCCO[C@H](CN(C)C(=O)Nc2ccc3c(c2)OCO3)[C@H](C)CN([C@H](C)CO)C(=O)c2cc(NS(C)(=O)=O)ccc2O1 -0.157%
CN(C)C(=O)[C@@H]1[C@@H](CO)[C@@H]2Cn3c(ccc(-c4ccccc4F)c3=O)[C@@H]2N1C(=O)C1CC1 -4.07%
C[C@H]1CN([C@@H](C)CO)C(=O)c2cccc(NC(=O)Nc3ccccc3)c2O[C@H]1CN(C)Cc1ccc(Oc2ccccc2)cc1 -8.88%
COC(=O)c1cc2c(c3c4ccccc4n(S(=O)(=O)c4cccc(C)c4)c13)C(=O)N(Cc1ccccc1)C2 -0.199%
COC(=O)c1c(NC(=O)C2CC(C)=C(C)CC2C(=O)O)sc2c1CCCCC2 (stereo unspecified) -3.38%
Cc1ccc(S(=O)(=O)N[C@@H]2CC[C@@H](CCn3cc(C4CC4)nn3)O[C@@H]2CO)cc1 1.11%
O=C(C[C@@H]1C[C@H]2c3cc(NS(=O)(=O)c4ccc(F)cc4)ccc3O[C@H]2[C@@H](CO)O1)NCc1ccccc1F -3.71%
Cn1c(=O)n(C)c2cc(S(=O)(=O)Nc3ccc(F)cc3)ccc21 0.871%
O=C(Nc1cccc(C(F)(F)F)c1)c1ccc(N2CCNCC2)c([N+](=O)[O-])c1 -2.54%
Cc1noc(C)c1S(=O)(=O)Nc1ccc2c(c1)C(=O)N([C@@H](C)CO)C[C@@H](C)[C@@H](CN(C)S(=O)(=O)c1ccccc1)OCCCC[C@H](C)O2 -42.8%
CS(=O)(=O)Nc1ccc2c(c1)[C@H]1C[C@H](CC(=O)NC3CCCC3)O[C@@H](CO)[C@H]1O2 5.62%
CO[C@H]1CN(C)C(=O)c2cc(NC(=O)Nc3ccccc3F)ccc2OC[C@@H](C)N(CCC(F)(F)F)C[C@@H]1C -11.4%
C[C@H](CO)N1C[C@H](C)[C@@H](CN(C)CC2CC2)Oc2ccc(NC(=O)CCCN(C)C)cc2CC1=O -0.322%
CO[C@H]1CN(C)C(=O)c2cc(NC(=O)C3CC3)ccc2OC[C@H](C)N(Cc2ccccc2)C[C@H]1C 3.65%
C[C@@H]1CN([C@@H](C)CO)S(=O)(=O)c2ccc(C#CCC3CCCC3)cc2O[C@H]1CN(C)Cc1ccc(C(=O)O)cc1 -3.27%
CO[C@H]1CN(C)C(=O)c2ccc(NS(C)(=O)=O)cc2OC[C@H](C)N(C(=O)C2CCC2)C[C@H]1C 3.67%
CO[C@H]1CN(C)C(=O)c2ccc(NC(C)=O)cc2OC[C@H](C)N(C(=O)c2ccccc2)C[C@H]1C -4.17%
O=C(C[C@H]1C=C[C@H](NC(=O)CN2CCOCC2)[C@@H](CO)O1)NCc1cccc(F)c1 2.82%
C[C@H]1CN([C@@H](C)CO)C(=O)c2cc(-c3cccc(F)c3)cnc2O[C@@H]1CN(C)C(=O)c1ccccn1 1.67%
CCCNC(=O)N1C[C@H](C)[C@@H](OC)CN(C)C(=O)c2ccc(NS(=O)(=O)CC(F)(F)F)cc2OC[C@@H]1C -4.41%

inhibition, active:
CO[C@H]1CN(C)C(=O)c2cc(NC(=O)C3CC3)ccc2OC[C@H](C)N(C(=O)CN(C)C)C[C@H]1C 99.6%
Cn1cnc(S(=O)(=O)N2C[C@H](O)COC[C@@H]3O[C@H](CC(=O)NC4CCCC4)CC[C@H]32)c1 126%
CN1C(=O)c2cc(NC(=O)C3CCC3)ccc2OC[C@@H]2O[C@@H](CC(=O)NCc3ccccc3F)CC[C@@H]21 88.8%
CCCNC(=O)N1CC(=O)N2[C@H](CO)[C@@H](c3ccc(-c4ccc(F)cc4)cc3)[C@H]2C1 120%
C[C@@H]1CCCCO[C@@H](CN(C)C(=O)Cc2ccccc2)[C@H](C)CN([C@@H](C)CO)C(=O)c2cc(NC(=O)Nc3ccc4c(c3)OCO4)ccc2O1 121%
COc1ccc2c(c1)C=CC1(O2)N(CCO)c2ccccc2C1(C)C (stereo unspecified) 97.1%
